Experimental data taken from ChEMBL document CHEMBL1681706, “Design and synthesis of novel CCR2 antagonists: investigation of non-aryl/heteroaryl binding motifs” (Bioorg Med Chem Lett, 2011).

Legend:
[1] = target: T1, C-C chemokine receptor type 2 (Homo sapiens, UniProt P41597); assay: Displacement of [125I]MCP1 from human CCR2 at 0.30 uM preincubated 30 mins by human whole cell binding assay
Target sequence in this assay (P41597 whole entry, looked up): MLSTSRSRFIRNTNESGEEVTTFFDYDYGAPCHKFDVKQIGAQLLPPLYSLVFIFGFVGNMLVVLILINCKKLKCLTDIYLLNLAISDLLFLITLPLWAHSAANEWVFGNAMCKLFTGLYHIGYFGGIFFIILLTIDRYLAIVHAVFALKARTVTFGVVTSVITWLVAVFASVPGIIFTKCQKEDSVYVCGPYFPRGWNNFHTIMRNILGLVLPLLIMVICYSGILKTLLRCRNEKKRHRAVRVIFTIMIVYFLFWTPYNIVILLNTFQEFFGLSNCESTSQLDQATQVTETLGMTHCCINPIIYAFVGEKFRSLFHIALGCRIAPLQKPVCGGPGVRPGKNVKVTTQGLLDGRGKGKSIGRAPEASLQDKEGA

hERG (KCNH2) = hERG (KCNH2) (Homo sapiens, UniProt Q12809); assay: Displacement of dofetilide from human ERG at 10 uM; settings: probe dofetilide
Sequence of hERG (KCNH2) (Q12809 whole entry): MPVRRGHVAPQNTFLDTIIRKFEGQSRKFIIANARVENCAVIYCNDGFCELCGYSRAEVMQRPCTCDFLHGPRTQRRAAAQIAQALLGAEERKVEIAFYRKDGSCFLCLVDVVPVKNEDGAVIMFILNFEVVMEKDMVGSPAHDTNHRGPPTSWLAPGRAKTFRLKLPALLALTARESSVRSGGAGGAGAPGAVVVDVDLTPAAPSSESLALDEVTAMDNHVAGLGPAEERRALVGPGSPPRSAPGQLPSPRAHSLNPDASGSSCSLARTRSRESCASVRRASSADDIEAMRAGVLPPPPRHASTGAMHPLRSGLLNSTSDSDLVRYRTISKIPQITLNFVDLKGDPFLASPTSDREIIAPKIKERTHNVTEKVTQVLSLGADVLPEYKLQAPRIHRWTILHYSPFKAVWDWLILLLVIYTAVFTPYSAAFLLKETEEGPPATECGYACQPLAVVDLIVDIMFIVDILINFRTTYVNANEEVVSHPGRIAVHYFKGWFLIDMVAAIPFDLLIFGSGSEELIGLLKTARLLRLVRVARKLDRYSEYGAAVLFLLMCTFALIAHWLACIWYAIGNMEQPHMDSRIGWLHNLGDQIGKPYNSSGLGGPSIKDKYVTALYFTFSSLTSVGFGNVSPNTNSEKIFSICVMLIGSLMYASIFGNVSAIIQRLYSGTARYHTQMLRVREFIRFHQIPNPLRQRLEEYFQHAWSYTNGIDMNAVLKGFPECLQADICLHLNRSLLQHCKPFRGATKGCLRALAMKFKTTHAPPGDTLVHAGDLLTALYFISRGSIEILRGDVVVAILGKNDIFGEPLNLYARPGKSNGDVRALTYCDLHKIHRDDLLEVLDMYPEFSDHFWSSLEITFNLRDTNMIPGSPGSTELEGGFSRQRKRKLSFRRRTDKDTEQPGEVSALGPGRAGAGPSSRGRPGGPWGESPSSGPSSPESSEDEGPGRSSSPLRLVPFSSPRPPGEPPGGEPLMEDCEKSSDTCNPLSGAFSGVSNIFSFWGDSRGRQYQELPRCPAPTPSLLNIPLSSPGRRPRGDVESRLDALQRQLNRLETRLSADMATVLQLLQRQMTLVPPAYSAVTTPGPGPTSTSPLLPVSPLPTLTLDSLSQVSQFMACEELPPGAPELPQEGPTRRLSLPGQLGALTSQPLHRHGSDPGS
Summary of the method: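 hERG dofetilide assay, read out as percent inhibition at a single concentration of test compound.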

[2] = Half life in human liver microsomes at 1 uM; format: ADME, Microsome
Summary of the method: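 Human liver microsome stability test, read out as half-life (t1/2, min) after a single low dose of compound.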

[3] = target: T1, C-C chemokine receptor type 2; assay: Displacement of [125I]MCP1 from human CCR2 preincubated 30 mins by human whole cell binding assay
Summary of the method: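 Whole cell binding to human CCR2, with a 30 min preincubation with compound.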
Target sequence in this assay (P41597 whole entry): as the sequence (P41597 whole entry, looked up) above

[4] = target: T1, C-C chemokine receptor type 2; assay: Displacement of [125I]MCP1 from human CCR2 preincubated 1 hrs by human whole cell binding assay
Summary of the method: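 Human CCR2 whole cell binding, with compound preincubated for 1 h before the binding read-out.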
Target sequence in this assay (P41597 whole entry): as the sequence (P41597 whole entry, looked up) above

[5] = Apparent permeability from basolateral to apical side of MDCK cells; format: ADME, cell-based, Canis lupus familiaris; settings: dog
[6] = Apparent permeability from apical to basolateral side of MDCK cells; format: ADME, cell-based, Canis lupus familiaris; settings: dog
[7] = Efflux ratio of permeability from basolateral to apical over apical to basolateral side of MDCK cells; format: ADME, cell-based, Canis lupus familiaris; settings: dog
[8] = target: T1, C-C chemokine receptor type 2; assay: Displacement of [125I]MCP1 from human CCR2 at 0.30 uM preincubated 1 hr by human whole cell binding assay
Target sequence in this assay (P41597 whole entry, looked up): as above

[9] = target: T1, C-C chemokine receptor type 2; assay: Displacement of [125I]MCP1 from human CCR2 at 0.30 uM by human whole cell binding assay
Target sequence in this assay (P41597 whole entry, looked up): as above

With CC(C)C(=O)N1C[C@@H]2C[C@H]1CN2C(=O)[C@@]1(C(C)C)CC[C@@H](NC2CCOCC2)C1 the Activity [1] was 40%, the inhibition at 10 µM (hERG (KCNH2)) was 3.7% and the half-life at 1 µM [2] was greater than 2 h.

With CC(C)[C@]1(C(=O)N2C[C@@H]3C[C@H]2CN3C(=O)CC(C)(C)C)CC[C@@H](NC2CCOCC2F)C1 (stereo partly specified) the inhibition at 10 µM (hERG (KCNH2)) was 0%, the IC50 [3] was 39.5 nM and the half-life at 1 µM [2] was 1.27 h.

For CC(C)[C@]1(C(=O)N2C[C@@H]3C[C@H]2CN3C(=O)CC(C)(C)C)CC[C@@H](NC2CCOCC2)C1, the inhibition at 10 µM (hERG (KCNH2)) was 5.7%, the IC50 [4] was 36.9 nM and the half-life at 1 µM [2] was greater than 2 h.

In the case of CO[C@@H]1COCC[C@@H]1N[C@@H]1CC[C@@](C(=O)N2C[C@@H]3C[C@H]2CN3C(=O)OC(C)(C)C)(C(C)C)C1, the inhibition at 10 µM (hERG (KCNH2)) is reported as 0%, the IC50 [4] is reported as 2.9 nM and the half-life at 1 µM [2] is reported as greater than 2 h.

In the case of CC(C)[C@]1(C(=O)N2C[C@@H]3C[C@H]2CN3C(=O)C2CCCCC2)CC[C@@H](NC2CCOCC2)C1, the inhibition at 10 µM (hERG (KCNH2)) is reported as 4%, the IC50 [3] is reported as 11.6 nM and the half-life at 1 µM [2] is reported as 1.55 h.

In the case of CC(C)[C@]1(C(=O)N2C[C@@H]3C[C@H]2CN3C(=O)C2CC2)CC[C@@H](NC2CCOCC2)C1, the inhibition at 10 µM (hERG (KCNH2)) is reported as 2.3%, the IC50 [3] is reported as 130 nM and the half-life at 1 µM [2] is reported as greater than 2 h.

Molecule CC(C)[C@]1(C(=O)N2C[C@@H]3C[C@H]2CN3C(=O)N2CCCCC2)CC[C@@H](NC2CCOCC2F)C1 (stereo partly specified) has an inhibition at 10 µM (hERG (KCNH2)) of 0% and an IC50 [3] of 75.9 nM.

CC(C)[C@]1(C(=O)N2C[C@@H]3C[C@H]2CN3C(=O)OC2CCCC2)CC[C@@H](NC2CCOCC2F)C1 (stereo partly specified) showed an inhibition at 10 µM (hERG (KCNH2)) of 0%, an IC50 [3] of 3.1 nM and a half-life at 1 µM [2] of 0.283 h.

In the case of CO[C@@H]1COCC[C@@H]1N[C@@H]1CC[C@@](C(=O)N2C[C@@H]3C[C@H]2CN3C(=O)CC(C)(C)C)(C(C)C)C1, the inhibition at 10 µM (hERG (KCNH2)) is reported as 0%, the IC50 [4] is reported as 17 nM and the IC50 [3] is reported as 24.2 nM. The half-life at 1 µM [2] was greater than 2 h.

Molecule CC(C)[C@]1(C(=O)N2C[C@@H]3C[C@H]2CN3C(=O)CCC(F)(F)F)CC[C@@H](NC2CCOCC2)C1 has an inhibition at 10 µM (hERG (KCNH2)) of 1%, an IC50 [3] of 14.6 nM and a half-life at 1 µM [2] greater than 2 h.

Molecule CC(=O)N1C[C@@H]2C[C@H]1CN2C(=O)[C@@]1(C(C)C)CC[C@@H](NC2CCOCC2)C1 has an Activity [1] of 1%, an inhibition at 10 µM (hERG (KCNH2)) of 0% and a half-life at 1 µM [2] greater than 2 h.

With CC(CC(=O)N1C[C@@H]2C[C@H]1CN2C(=O)[C@@]1(C(C)C)CC[C@@H](NC2CCOCC2)C1)C(F)(F)F (stereo partly specified) the inhibition at 10 µM (hERG (KCNH2)) was 5%, the IC50 [3] was 13 nM and the half-life at 1 µM [2] was greater than 2 h.

Molecule CO[C@@H]1COCC[C@@H]1N[C@@H]1CC[C@@](C(=O)N2C[C@@H]3C[C@H]2CN3C(=O)C2CCCC2)(C(C)C)C1 has an inhibition at 10 µM (hERG (KCNH2)) of 6.7%, an IC50 [4] of 8.5 nM and an IC50 [3] of 11.1 nM. For the same molecule, the half-life at 1 µM [2] was greater than 2 h.

CC(C)COC(=O)N1C[C@@H]2C[C@H]1CN2C(=O)[C@@]1(C(C)C)CC[C@@H](NC2CCOCC2F)C1 (stereo partly specified) showed an inhibition at 10 µM (hERG (KCNH2)) of 0%, an IC50 [3] of 4.3 nM and a half-life at 1 µM [2] of 0.467 h.

Work on CCC(=O)N1C[C@@H]2C[C@H]1CN2C(=O)[C@@]1(C(C)C)CC[C@@H](NC2CCOCC2)C1 yielded an Activity [1] of 28%, an inhibition at 10 µM (hERG (KCNH2)) of 6% and a half-life at 1 µM [2] greater than 2 h.

CO[C@@H]1COCC[C@@H]1N[C@@H]1CC[C@@](C(=O)N2C[C@@H]3C[C@H]2CN3C(=O)c2ccccc2)(C(C)C)C1 showed an inhibition at 10 µM (hERG (KCNH2)) of 7.8%, an IC50 [4] of 6.5 nM and an IC50 [3] of 12 nM. The half-life at 1 µM [2] was 1.57 h.

Work on CC(CC(=O)N1C[C@@H]2C[C@H]1CN2C(=O)[C@@]1(C(C)C)CC[C@@H](NC2CCOCC2F)C1)C(F)(F)F (stereo partly specified) yielded an inhibition at 10 µM (hERG (KCNH2)) of 0%, a Papp B→A [5] of 10.2 ×10⁻⁶ cm/s and a Papp A→B [6] of 11.8 ×10⁻⁶ cm/s. The IC50 [3] was 12.8 nM, the half-life at 1 µM [2] was greater than 2 h and the efflux ratio [7] was 0.8.

CC(C)[C@]1(C(=O)N2C[C@@H]3C[C@H]2CN3C(=O)c2ccccc2)CC[C@@H](NC2CCOCC2F)C1 (stereo partly specified) showed an inhibition at 10 µM (hERG (KCNH2)) of 0% and an IC50 [3] of 17.5 nM.

With CC(OC(=O)N1C[C@@H]2C[C@H]1CN2C(=O)[C@@]1(C(C)C)CC[C@@H](NC2CCOCC2)C1)C(F)(F)F (stereo partly specified) the inhibition at 10 µM (hERG (KCNH2)) was 2%, the IC50 [3] was 3.5 nM and the half-life at 1 µM [2] was 1.3 h.

For CC(OC(=O)N1C[C@@H]2C[C@H]1CN2C(=O)[C@@]1(C(C)C)CC[C@@H](NC2CCOCC2F)C1)C(F)(F)F (stereo partly specified), the inhibition at 10 µM (hERG (KCNH2)) was 3%, the IC50 [3] was 3.2 nM and the half-life at 1 µM [2] was 0.433 h.

Work on CO[C@@H]1COCC[C@@H]1N[C@@H]1CC[C@@](C(=O)N2C[C@@H]3C[C@H]2CN3C(=O)C(C)(C)C)(C(C)C)C1 yielded an inhibition at 10 µM (hERG (KCNH2)) of 6%, an Activity [8] of 40% and a half-life at 1 µM [2] greater than 2 h.

For CC(C)[C@]1(C(=O)N2C[C@@H]3C[C@H]2CN3C(=O)C2CCC2)CC[C@@H](NC2CCOCC2)C1, the inhibition at 10 µM (hERG (KCNH2)) was 6%, the IC50 [4] was 32 nM and the half-life at 1 µM [2] was greater than 2 h.

With CC(C)[C@]1(C(=O)N2C[C@@H]3C[C@H]2CN3C(=O)NC(C)(C)C)CC[C@@H](NC2CCOCC2F)C1 (stereo partly specified) the inhibition at 10 µM (hERG (KCNH2)) was 0%, the IC50 [3] was 28 nM and the half-life at 1 µM [2] was 1.77 h.

For CC(C)[C@]1(C(=O)N2C[C@@H]3C[C@H]2CN3C(=O)C2CCCC2)CC[C@@H](NC2CCOCC2F)C1 (stereo partly specified), the inhibition at 10 µM (hERG (KCNH2)) was 3%, the IC50 [3] was 13.9 nM and the half-life at 1 µM [2] was greater than 2 h.

Work on CC(C)[C@]1(C(=O)N2C[C@@H]3C[C@H]2CN3C(=O)C2CCOCC2)CC[C@@H](NC2CCOCC2)C1 yielded an Activity [1] of 46%, an inhibition at 10 µM (hERG (KCNH2)) of 0% and a half-life at 1 µM [2] greater than 2 h.

In the case of CC(C)[C@]1(C(=O)N2C[C@@H]3C[C@H]2CN3C(=O)CC2CCCC2)CC[C@@H](NC2CCOCC2F)C1 (stereo partly specified), the inhibition at 10 µM (hERG (KCNH2)) is reported as 3%, the IC50 [3] is reported as 14.7 nM and the half-life at 1 µM [2] is reported as 0.8 h.

CC(C)[C@]1(C(=O)N2C[C@@H]3C[C@H]2CN3C(=O)OC(C)(C)C)CC[C@@H](NC2CCOCC2F)C1 (stereo partly specified) showed an inhibition at 10 µM (hERG (KCNH2)) of 6%, an IC50 [4] of 4.2 nM and a half-life at 1 µM [2] of 0.62 h.

CC(C)[C@]1(C(=O)N2C[C@@H]3C[C@H]2CN3C(=O)C2CCC2)CC[C@@H](NC2CCOCC2F)C1 (stereo partly specified) showed an inhibition at 10 µM (hERG (KCNH2)) of 17%, an IC50 [3] of 38.4 nM and a half-life at 1 µM [2] of 0.35 h.

CC(C)[C@]1(C(=O)N2C[C@@H]3C[C@H]2CN3C(=O)C2CCCC2)CC[C@@H](NC2CCOCC2)C1 gave an inhibition at 10 µM (hERG (KCNH2)) of 2%, an IC50 [4] of 12.2 nM and a half-life at 1 µM [2] greater than 2 h.

Molecule CC(C)[C@]1(C(=O)N2C[C@@H]3C[C@H]2CN3C(=O)C(C)(C)C)CC[C@@H](NC2CCOCC2)C1 has an Activity [1] of 23%, an inhibition at 10 µM (hERG (KCNH2)) of 2% and a half-life at 1 µM [2] greater than 2 h.

CO[C@@H]1COCC[C@@H]1N[C@@H]1CC[C@@](C(=O)N2C[C@@H]3C[C@H]2CN3C(=O)C2CCC2)(C(C)C)C1 gave an inhibition at 10 µM (hERG (KCNH2)) of 4%, an IC50 [4] of 11.7 nM and a half-life at 1 µM [2] greater than 2 h.

CC(C)[C@]1(C(=O)N2C[C@@H]3C[C@H]2CN3C(=O)OC(C)(C)C)CC[C@@H](NC2CCOCC2)C1 gave an inhibition at 10 µM (hERG (KCNH2)) of 4.8%, an IC50 [4] of 5 nM and a half-life at 1 µM [2] greater than 2 h.

CC(C)[C@]1(C(=O)N2C[C@@H]3C[C@H]2CN3C(=O)C2CCCCC2)CC[C@@H](NC2CCOCC2F)C1 (stereo partly specified) gave an inhibition at 10 µM (hERG (KCNH2)) of 0%, an IC50 [3] of 15.2 nM and a half-life at 1 µM [2] of 0.917 h.

Molecule CC(C)[C@]1(C(=O)N2C[C@@H]3C[C@H]2CN3C(=O)CCC(F)(F)F)CC[C@@H](NC2CCOCC2F)C1 (stereo partly specified) has an inhibition at 10 µM (hERG (KCNH2)) of 5%, a Papp B→A [5] of 5.3 ×10⁻⁶ cm/s and a Papp A→B [6] of 8.35 ×10⁻⁶ cm/s. For the same molecule, the IC50 [3] was 17.3 nM, the half-life at 1 µM [2] was greater than 2 h and the efflux ratio [7] was 0.6.

CO[C@@H]1COCC[C@@H]1N[C@@H]1CC[C@@](C(=O)N2CCN(C(=O)OC(C)(C)C)CC2)(C(C)C)C1 gave an IC50 [4] of 251 nM.

Molecule CC(C)[C@]1(C(=O)N2CCN(C(=O)OC(C)(C)C)CC2)CC[C@@H](NC2CCOCC2)C1 has an Activity [9] of 24%.
